Measurements from different studies.
Protocols differ between the studies behind these lines.
Target: Macrophage-stimulating protein receptor (MST1R, Homo sapiens, UniProt Q04912)

COc1cc(-c2cn(C3CCc4ccccc4N(CC(F)(F)F)C3=O)nn2)ccc1-n1ccc(C)n1 (stereo not shown) — remaining binding (cell-free assay; competition with immobilised ligand; 1 µM): 96%
Nc1ncnc2occ(-c3ccc(NC(=O)Nc4cc(C(F)(F)F)ccc4F)cc3)c12 — remaining signal (cell-free assay; 20 µM): 7.4%
CCCCN(CCCC)C(=O)CN1C[C@@H](c2cc(OC)c3c(c2)OCO3)[C@H](C(=O)O)[C@H]1CC(C)(C)CCC — remaining binding (cell-free assay; competition with immobilised ligand; 1 µM): 100%
CNC(=O)c1cc(Oc2ccc(NC(=O)Nc3ccc(Cl)c(C(F)(F)F)c3)cc2)ccn1 — inhibition (cell-free assay; 10 µM): -5%
CO[C@H]1CC[C@H](CNc2ccc(S(=O)(=O)NC(=O)c3ccc(N4CCN(CC5=C(c6ccc(Cl)cc6)CC(C)(C)CC5)CC4)cc3Oc3cnc4[nH]ccc4c3)cc2[N+](=O)[O-])CC1 — remaining binding (cell-free assay; competition with immobilised ligand; 1 µM): 92%
Cc1[nH]c(/C=C2\C(=O)Nc3ccc(F)cc32)c(C)c1C(=O)N[C@H]1CCN(C(=O)N(C)C)C1 — remaining activity (enzyme activity; inhibitor; 0.1 µM): 93%
CC(C)(O)[C@H]1CC[C@H](Nc2ccc3ncc(-c4cccc(C(F)(F)F)c4)n3n2)CC1 — remaining activity (enzyme activity; inhibitor; 1 µM): 101%
O=C1CCc2cc(Nc3cc(OC4CCOCC4)c([N+](=O)[O-])cc3Cl)ccc2N1 — remaining binding (cell-free assay; competition with immobilised ligand; 1 µM): 100%
CCN(CC)CCNC(=O)c1c(C)[nH]c(/C=C2\C(=O)Nc3ccc(F)cc32)c1C — remaining activity (enzyme activity; inhibitor; 1 µM): 138%
O=C1NC(=O)c2cc(Nc3ccc(F)cc3)c(Nc3ccc(F)cc3)cc21 — remaining signal (cell-free assay; 0.5 µM): 100%
Cc1ccc(C(=O)NCc2ccsc2)cc1C#Cc1cn(C(C)C)c2ncnc(N)c12 — activity vs control (enzyme activity; inhibitor; 1 µM): 80%
COc1cc2ncnc(Nc3ccc(Oc4ccccc4)cc3C)c2cc1OC — inhibition (enzyme activity; inhibitor; 1 µM): -3%
Cc1ccc(Nc2nccc(N(C)c3ccc4c(C)n(C)nc4c3)n2)cc1S(N)(=O)=O — inhibition (cell-free assay; 0.3 µM): -3%
Oc1cccc(-c2nc(N3CCOCC3)c3oc4ncccc4c3n2)c1 — remaining signal (cell-free assay; 0.5 µM): 94.3%
C=CC(=O)Nc1cc(Nc2nccc(Nc3cc(Cl)c(F)cc3C(C)(C)O)n2)c(OC)cc1N1CC[C@@H](N(C)C)C1 — inhibition (enzyme activity; inhibitor; 1 µM): 8%
COc1cc2c(Nc3ccc(Br)cc3F)ncnc2cc1OCC1CCN(C)CC1 — remaining signal (cell-free assay; 0.5 µM): 93.6%
O=C(Nc1ccc(Oc2ccc(F)cc2)cc1)N1CCc2ncccc2[C@H]1c1ccc(F)cc1 — remaining binding (cell-free assay; competition with immobilised ligand; 1 µM): 98%
O=C(Nc1cnn(-c2csc(C(=O)NC3COC3)c2)c1)Nc1ccccc1Cl — remaining activity (enzyme activity; inhibitor; 5 µM): 108%
COc1cc(Cl)c(C(=O)N[C@@H](CN[C@H]2CC[C@@H](N)CC2)Cc2ccc(C#N)cc2)cc1-c1ccc(CN[C@H](C)c2ccc(C)cc2)o1 — remaining activity (enzyme activity; inhibitor; 1 µM): 92%
O=C(NCc1ncc(C(F)(F)F)cc1Cl)c1ccc2c(c1)C1(CCS(=O)(=O)CC1)[C@H](C1CC1)N2S(=O)(=O)c1ccc(F)cc1 — remaining binding (cell-free assay; competition with immobilised ligand; 1 µM): 99%
CCCCNc1ncc2c(-c3ccc(F)cc3)nn(C[C@H]3CC[C@H](N)CC3)c2n1 — inhibition (target engagement in cells; inhibitor; chemoproteomics; 20 mM): -12.3%
CC(C)(C)c1nc(-c2cccc(NS(=O)(=O)c3c(F)cccc3F)c2F)c(-c2ccnc(N)n2)s1 — remaining activity (enzyme activity; inhibitor; radiometric; 1 µM): 104%
c1ccc(CNc2nc(N3CCOc4ccccc43)nc3c2CCCC3)cc1 — inhibition (target engagement in cells; inhibitor; chemoproteomics; 20 mM): -10.5%
CCN(CC)CCNC(=O)c1c(C)[nH]c(/C=C2\C(=O)Nc3ccc(F)cc32)c1C — inhibition (cell-free assay; 0.3 µM): -3%
CC1=C(C#N)[C@@H](c2ccc3[nH]nc(C)c3c2)C(C#N)=C(c2ccc(Cl)cc2)N1 — remaining binding (cell-free assay; competition with immobilised ligand; 1 µM): 70.2%
Cc1cc(NC(=O)c2cccc3cc(-c4cccc5[nH]nc(N)c45)ccc23)ccc1F — activity vs control (enzyme activity; inhibitor; 0.1 µM): 110%
Cc1cc(-n2nc(Cc3cc(F)cc(C(F)(F)F)c3)nc2C)ccc1C(N)=O — remaining binding (cell-free assay; competition with immobilised ligand; 1 µM): 100%
Cc1sc(C(=O)NC2COC2)cc1-n1cc(NC(=O)Nc2c(F)cccc2Cl)cn1 — remaining activity (enzyme activity; inhibitor; 10 µM): 96.9%
